In brackets after ≈: the same amount, converted by molar mass. Activity calls are given as the source filed them. The calls are words filed in the database; no cut-off is given here.
Tests used:
[1] = test system: Salmonella enteritidis; test: Antibacterial activity against wild type Salmonella enteritidis 104 harboring gyrA D87Y mutant gene by CLSI method; format: functional, Salmonella enterica subsp. enterica serovar Enteritidis; conditions: Salmonella enterica
[2] = test system: Salmonella enteritidis; test: Antibacterial activity against ciprofloxacin-susceptibility revert strain of Salmonella enteritidis 104 harboring gyrA D87Y/S83F mutant, parC D79N mutant, soxR E16G/R20H mutant and soxS E52K mutant gene after 20 passages by CLSI method; format: functional, Salmonella enterica subsp. enterica serovar Enteritidis; conditions: Salmonella enterica
[3] = test system: Salmonella enteritidis; test: Antibacterial activity against ciprofloxacin-susceptible Salmonella enteritidis 1A-revertC2 harboring gyrA D87Y/S83F mutant, parC D79N mutant, soxR R133C/R20H mutant, soxS E52K mutant and marA I111N/H115Q mutant gene after 70 passages by CLSI method; format: functional, Salmonella enterica subsp. enterica serovar Enteritidis; conditions: Salmonella enterica
[4] = test system: Salmonella enteritidis; test: Antibacterial activity against wild type Salmonella enteritidis 5408 harboring gyrA D87Y mutant gene by CLSI method; format: functional, Salmonella enterica subsp. enterica serovar Enteritidis; conditions: Salmonella enterica
[5] = test system: Salmonella enteritidis; test: Antibacterial activity against ciprofloxacin-resistant Salmonella enteritidis 5408 harboring gyrA D87Y mutant, gyrB E466D mutant, parE V461G mutant and ramR G25A mutant gene after 200 passages by CLSI method; format: functional, Salmonella enterica subsp. enterica serovar Enteritidis; conditions: Salmonella enterica
[6] = test system: Salmonella enteritidis; test: Antibacterial activity against Salmonella enteritidis NCTC 13349 by CLSI method; format: functional, Salmonella enterica subsp. enterica serovar Enteritidis; conditions: Salmonella enterica
[7] = test system: Salmonella enteritidis; test: Antibacterial activity against ciprofloxacin-resistant Salmonella enteritidis 104 harboring gyrA D87Y/S83F mutant, soxR R20H mutant and soxS E52K mutant gene by CLSI method; conditions: Salmonella enterica
[8] = test system: Salmonella enteritidis; test: Antibacterial activity against ciprofloxacin-resistant Salmonella enteritidis 104 harboring gyrA D87Y/S83F mutant, soxR R20H mutant and soxS E52K mutant gene assessed as reduction in swim motility after overnight incubation; format: functional, Salmonella enterica subsp. enterica serovar Enteritidis
Outline: (§1)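 Swim assay: 1 µl of overnight culture spotted centrally on LB with 0.1% gellan gum, dried 1 h at room temperature, incubated overnight at 30°C. Visible spread measured with a ruler (mm). Reduction expressed relative to the parent strain.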

[9] = test system: Salmonella enteritidis; test: Antibacterial activity against ciprofloxacin-susceptibility revert strain of Salmonella enteritidis 104 harboring gyrA D87Y/S83F mutant, parC D79N mutant, soxR E16G/R20H mutant and soxS E52K mutant gene assessed as reduction in swim motility after overnight incubation; format: functional, Salmonella enterica subsp. enterica serovar Enteritidis; outline: as §1
[10] = test system: Salmonella enteritidis; test: Antibacterial activity against ciprofloxacin-resistant Salmonella enteritidis 5408 harboring gyrA D87Y mutant, gyrB E466D mutant, parE V461G mutant and ramR G25A mutant gene assessed as reduction in swim motility after overnight incubation; format: functional, Salmonella enterica subsp. enterica serovar Enteritidis; outline: as §1
[11] = test system: Salmonella enteritidis; test: Antibacterial activity against ciprofloxacin-resistant Salmonella enteritidis 104 harboring gyrA D87Y/S83F mutant, soxR R20H mutant and soxS E52K mutant gene assessed as reduction in swarm motility after overnight incubation; format: functional, Salmonella enterica subsp. enterica serovar Enteritidis
Outline: (§2)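 Swarm assay: overnight LB culture pelleted, washed once, concentrated 50-fold. 2 µl spotted on LB with 0.2% gellan gum, incubated overnight at 30°C. Colony spread measured in mm. Reduction expressed relative to the parent strain.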

[12] = test system: Salmonella enteritidis; test: Antibacterial activity against ciprofloxacin-resistant Salmonella enteritidis 5408 harboring gyrA D87Y mutant, gyrB E466D mutant, parE V461G mutant and ramR G25A mutant gene assessed as reduction in swarm motility after overnight incubation; format: functional, Salmonella enterica subsp. enterica serovar Enteritidis; outline: as §2
[13] = test system: Salmonella enteritidis; test: Antibacterial activity against ciprofloxacin-susceptibility revert strain of Salmonella enteritidis 104 harboring gyrA D87Y/S83F mutant, parC D79N mutant, soxR E16G/R20H mutant and soxS E52K mutant gene assessed as reduction in swarm motility after overnight incubation; format: functional, Salmonella enterica subsp. enterica serovar Enteritidis; outline: as §2
[14] = test system: Salmonella enteritidis; test: Antibacterial activity against Salmonella enteritidis by CLSI method; conditions: Salmonella enterica
[15] = test system: Salmonella enteritidis; test: Antibacterial activity against ciprofloxacin-resistant Salmonella enteritidis 104 harboring gyrA D87Y/S83F mutant, soxR R20H mutant and soxS E52K mutant gene after 24 hrs by spectrophotometry; format: functional, organism-based; conditions: Salmonella enterica subsp. enterica serovar Enteritidis
Outline: (§3)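 Growth in TSB: colony from TSA (37°C, 18 h) grown overnight in 10 ml TSB, 1 ml into 100 ml TSB, shaken aerobically at 37°C. Absorbance read hourly for 8 h, then at 24 h, by spectrophotometer.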

[16] = test system: Salmonella enteritidis; test: Antibacterial activity against ciprofloxacin-resistant Salmonella enteritidis 5408 harboring gyrA D87Y mutant, gyrB E466D mutant, parE V461G mutant and ramR G25A mutant gene after 24 hrs by spectrophotometry; format: functional, organism-based; conditions: Salmonella enterica subsp. enterica serovar Enteritidis; outline: as §3
[17] = test system: Salmonella enteritidis; test: Antibacterial activity against wild type Salmonella enteritidis 104 harboring gyrA D87Y mutant gene after 24 hrs by spectrophotometry; format: functional, organism-based; conditions: Salmonella enterica subsp. enterica serovar Enteritidis; outline: as §3
[18] = test system: Salmonella enteritidis; test: Antibacterial activity against wild type Salmonella enteritidis 5408 harboring gyrA D87Y mutant gene after 24 hrs by spectrophotometry; format: functional, organism-based; conditions: Salmonella enterica subsp. enterica serovar Enteritidis; outline: as §3
[19] = test system: Salmonella enteritidis; test: Antibacterial activity against ciprofloxacin-susceptibility revert strain of Salmonella enteritidis 104 harboring gyrA D87Y/S83F mutant, parC D79N mutant, soxR E16G/R20H mutant and soxS E52K mutant gene after 24 hrs by spectrophotometry; format: functional, organism-based; conditions: Salmonella enterica subsp. enterica serovar Enteritidis; outline: as §3
[20] = test system: Salmonella enteritidis; test: Antibacterial activity against ciprofloxacin-susceptible Salmonella enteritidis 1A-revertC2 harboring gyrA D87Y/S83F mutant, parC D79N mutant, soxR R133C/R20H mutant, soxS E52K mutant and marA I111N/H115Q mutant gene after 70 passages after 24 hrs by spectrophotometry; format: functional, organism-based; conditions: Salmonella enterica subsp. enterica serovar Enteritidis; outline: as §3
[21] = test system: Salmonella enteritidis; test: Antibacterial activity against ciprofloxacin-resistant Salmonella enteritidis 104 harboring gyrA D87Y/S83F mutant, soxR R20H mutant and soxS E52K mutant gene assessed as length of bacterial rods by microscopy; format: functional, Salmonella enterica subsp. enterica serovar Enteritidis
[22] = test system: Salmonella enteritidis; test: Antibacterial activity against wild type Salmonella enteritidis 104 harboring gyrA D87Y mutant gene assessed as length of bacterial rods by microscopy; format: functional, Salmonella enterica subsp. enterica serovar Enteritidis
[23] = test system: Salmonella enteritidis; test: Antibacterial activity against ciprofloxacin-resistant Salmonella enteritidis 104 harboring gyrA D87Y/S83F mutant, soxR R20H mutant and soxS E52K mutant gene assessed as width of bacterial rods by microscopy; format: functional, Salmonella enterica subsp. enterica serovar Enteritidis
[24] = test system: Salmonella enteritidis; test: Antibacterial activity against wild type Salmonella enteritidis 104 harboring gyrA D87Y mutant gene assessed as width of bacterial rods by microscopy; format: functional, Salmonella enterica subsp. enterica serovar Enteritidis
[25] = test system: Salmonella enteritidis; test: Antibacterial activity against ciprofloxacin-resistant Salmonella enteritidis 5408 harboring gyrA D87Y mutant, gyrB E466D mutant, parE V461G mutant and ramR G25A mutant gene assessed as length of bacterial rods by microscopy; format: functional, Salmonella enterica subsp. enterica serovar Enteritidis
[26] = test system: Salmonella enteritidis; test: Antibacterial activity against wild type Salmonella enteritidis 5408 harboring gyrA D87Y mutant gene assessed as length of bacterial rods by microscopy; format: functional, Salmonella enterica subsp. enterica serovar Enteritidis
[27] = test system: Salmonella enteritidis; test: Antibacterial activity against ciprofloxacin-resistant Salmonella enteritidis 5408 harboring gyrA D87Y mutant, gyrB E466D mutant, parE V461G mutant and ramR G25A mutant gene assessed as width of bacterial rods by microscopy; format: functional, Salmonella enterica subsp. enterica serovar Enteritidis
[28] = test system: Salmonella enteritidis; test: Antibacterial activity against wild type Salmonella enteritidis 5408 harboring gyrA D87Y mutant gene assessed as width of bacterial rods by microscopy; format: functional, Salmonella enterica subsp. enterica serovar Enteritidis

SMILES: CCn1cc(C(=O)O)c(=O)c2ccc(C)nc21 [NALIDIXIC ACID]
- MIC [1]: > 256 µg/mL
- MIC [2]: > 256 µg/mL
- MIC [3]: > 256 µg/mL
- MIC [4]: > 256 µg/mL
- MIC [5]: > 256 µg/mL
- MIC [6]: 8 µg/mL (≈ 34.4 µM)
- MIC [7]: > 256 µg/mL

SMILES: CN(C)[C@@H]1C(O)=C(C(N)=O)C(=O)[C@@]2(O)C(O)=C3C(=O)c4c(O)cccc4[C@@](C)(O)[C@H]3C[C@@H]12 [TETRACYCLINE]
- MIC [1]: 1 µg/mL (≈ 2.25 µM)
- MIC [2]: 2 µg/mL (≈ 4.5 µM)
- MIC [3]: 0.5 µg/mL (≈ 1.13 µM)
- MIC [4]: 1 µg/mL (≈ 2.25 µM)
- MIC [5]: 2 µg/mL (≈ 4.5 µM)
- MIC [7]: 16 µg/mL (≈ 36 µM)

SMILES: CC1(C)S[C@@H]2[C@H](NC(=O)[C@H](N)c3ccccc3)C(=O)N2[C@H]1C(=O)O [AMPICILLIN]
- MIC [1]: 1 µg/mL (≈ 2.86 µM)
- MIC [2]: 4 µg/mL (≈ 11.4 µM)
- MIC [3]: 0.5 µg/mL (≈ 1.43 µM)
- MIC [4]: 1 µg/mL (≈ 2.86 µM)
- MIC [5]: 4 µg/mL (≈ 11.4 µM)
- MIC [7]: 16 µg/mL (≈ 45.8 µM)

SMILES: O=C(N[C@H](CO)[C@H](O)c1ccc([N+](=O)[O-])cc1)C(Cl)Cl [CHLORAMPHENICOL]
- MIC [1]: 2 µg/mL (≈ 6.19 µM)
- MIC [2]: 8 µg/mL (≈ 24.8 µM)
- MIC [3]: 2 µg/mL (≈ 6.19 µM)
- MIC [4]: 4 µg/mL (≈ 12.4 µM)
- MIC [5]: 16 µg/mL (≈ 49.5 µM)
- MIC [7]: 128 µg/mL (≈ 396 µM)

SMILES: O=C(O)c1cn(C2CC2)c2cc(N3CCNCC3)c(F)cc2c1=O [CIPROFLOXACIN]
- inhibition (INH) [8]: 66%
- inhibition (INH) [9]: 90%
- inhibition (INH) [10]: 93%
- inhibition (INH) [11]: 36%
- inhibition (INH) [12]: 46%
- inhibition (INH) [13]: 36%
- MIC [14]: 0.12 µg/mL (≈ 0.362 µM)
- Activity [15]: inactive
- Activity [16]: inactive
- Activity [17]: Active
- Activity [18]: Active
- Activity [19]: Active
- Activity [20]: Active
- Activity [21]: 1.16 um
- Activity [22]: 1.02 um
- Activity [23]: 0.45 um
- Activity [24]: 0.43 um
- Activity [25]: 1 um
- Activity [26]: 1.1 um
- Activity [27]: 0.51 um
- Activity [28]: 0.46 um

Reference: ChEMBL document CHEMBL1240355 (2010)
